Compound activity: PubChem BioAssay, several laboratories
Ins promoter up: insulin promoter activators in MIN6 cells, imaging, high-content screening, mouse beta cells; MIN6 insulin promoter-GFP reporter; stronger effect = higher value; z-score at 5 µM; 190,000 tested, 0.3% active; AID 1625, 2009;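 active means z-score above 3 at 5 µM with at least 500 cells counted in the well; inconclusive means wells under 500 cells, flagged as cytotoxic or low count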
Autophagy HCS: autophagy modulators in MEF cells, primary screen, imaging, high-content, MEF GFP-LC3. 190,000 tested, 0.98% active. calls only at 10 µM (by protocol). AID 463193, 2010. MEF GFP-LC3 puncta imaging; test concentration mostly 10 µM;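 active means percentage of spot-positive cells more than 3 SD above its plate mean, without a fluorescence outlier flag or 80% toxicity; inconclusive means no clear call, values can overlap the other calls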;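 further: spot-positive cell cutoff set from DMSO-treated cells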
bCat nuc transl: modulators of beta-catenin nuclear translocation, primary screen, imaging, HeLa cells, immunofluorescence, high-content; 190,000 tested, 0.3% active; nuclear translocation activity, % at 5 µM; AID 1665, 2009;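 active means nuclear translocation activity above 50% at 5 µM, with a well cell count of 50 or more; inconclusive means wells under 50 cells across six images, flagged as toxic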;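 further: per-cell ratio of nuclear to cytoplasmic median beta-catenin stain intensity; plate controls were DMSO negative control for no effect and GSK-3 inhibitor IX positive control for full effect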
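Test system: HeLa cells, endogenous beta-catenin; Compound: single 5 µM dose plus 0.02–20 µM confirmation series; Times: compound exposure 24 h at 37°C; Signal: fluorescence imaging of beta-catenin antibody stain plus DAPI; Read-out: % activation, nuclear-to-cytoplasmic median beta-catenin signal ratio per cell.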
MT stabilizer: microtubule stabilizers in HeLa cells, primary screen, imaging, high-content imaging. AID 2205, 2009. 200,000 tested, 0.83% active. % tubulin-high responders, % at 10 µM. HeLa tubulin immunostaining HCS, 24 h; share of cells brighter than vehicle mean+2SD;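 active means plate Z-score above 3 for both tubulin-high and condensed-nucleus cell shares, with cell loss under 80%, at 10 µM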;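 further: anti alpha tubulin signal scored within the nucleus-defined area of each cell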
* = called active by the depositor; i = inactive; ? = inconclusive; · = no result shown; + = active, no number. In the library only some 1.9% were active in any assay of this set; here they are far more common.

SMILES	Ins promoter up	Autophagy HCS	bCat nuc transl	MT stabilizer
CCOC(=O)/C(C#N)=C/c1cc2ccccc2nc1Cl	·	i	·	2
O=C(C1CCCO1)N1CCN(C(=S)Nc2ccc(F)c(Cl)c2)CC1 (stereo not drawn)	·	i	4	2
COc1ccc(-c2nnc(SCC(=O)Nc3cc(C)on3)n2N)cc1OC	0.31	i	-1	1
Nc1cccc(-n2cccc2)c1	-0.14	i	-1	2
C=CCn1c(SCC(=O)N2CCOCC2)nc2sc3c(c2c1=O)CCCC3	-2.6	+	·	4
COC(=O)c1cn(CCOc2ccccc2)c2ccccc12	0.63	+	1	6
Cc1ccc(/C=N/NC(=O)c2csc3c2CCCC3)cc1	1.1	+	43	20*
CCOC(=O)C1CCN(c2nc3ccccc3nc2C(C#N)C(=O)OC(C)COC)CC1 (stereo not drawn)	-1.3	i	·	5
CCN(CC)CCNC(=O)c1c(C)n(-c2ccccc2)c2cc(Br)c(OC)cc12	0.25	+	0	3
COC(=O)COc1cccc2c(=O)n(CC(=O)NCCc3ccccc3)ccc12	0.11	i	-1	6
O=C(CSc1ccccc1)N/N=C/c1ccccc1O	-0.04	i	1	3
COCCn1c(=NC(=O)c2cc(-c3cccs3)nc3ccccc23)sc2cc(S(N)(=O)=O)ccc21	-2.1	i	2	3
N#CC1=C(N)C(C#N)(C#N)[C@H](c2ccoc2)[C@H]2CN(Cc3ccccc3)CC=C12	·	+	5	3
COc1ccc(NS(=O)(=O)c2cc(C)ccc2C)cc1	-0.02	i	0	59*
COc1ccc(COC(=O)N/N=C(\C)CC(=O)NCc2ccc(Cl)cc2)cc1	0.43	i	2	4
NCC12CC3CC(CC(O)(C3)C1)C2	0.19	i	·	1
Cc1ccc(N(C(=O)CCl)C(C(=O)NC2CCCCC2)c2cccnc2)cc1C (stereo not drawn)	·	+	8	11
Cc1noc(C)c1COc1cccc(C(=O)OCC(=O)N2CC(=O)Nc3ccccc32)c1	-0.37	+	0	39*
Cc1c(NC(=O)c2cc3c(s2)-c2ccccc2OC3)cccc1[N+](=O)[O-]	0.21	+	-1	4
CCC(CC)NC(=O)Nc1cccc(C)c1C	0.74	i	2	2
CCN(CC)CCCNc1nc(C)cc(COC)c1C#N	0.68	i	-2	3
CCOC(=O)N1CCN(c2ncnc3c2[nH]c2ccc(OC)cc23)CC1	-0.23	i	9	5
CCc1ccc(-c2cc(C(F)(F)F)n3nc(C(=O)Nc4c(C)nn(Cc5ccccc5Cl)c4C)cc3n2)s1	-3	+	0	2
COc1ccc(CN2C3CCCC2CC(NC(=O)/C=C/c2ccccc2)C3)cc1 (stereo not drawn)	0.21	+	1	2
Cc1nn2c(COc3ccc(NC(=O)C(C)C)cc3)nnc2c2ccccc12	·	i	0	4
SMILES	Ins promoter up	Autophagy HCS	bCat nuc transl	MT stabilizer
COc1ccc(N2CCN(C(=O)CN(C3CCCCC3)S(C)(=O)=O)CC2)cc1	-0.23	i	1	·
CCOc1ccc(CCNS(=O)(=O)c2cnc[nH]2)cc1OCC	-0.02	i	0	2
CC(/C=N/NC(=O)c1ccc2nc(C)[nH]c2c1)=C\c1ccccc1	0.8	i	-1	3
COc1ccc(S(=O)(=O)N(CCc2ccccc2)CC(=O)NC(C)C)cc1	0.5	i	-2	2
CCOc1ccc(-c2cc(C(=O)N3CCN(c4ccccn4)CC3)c3ccccc3n2)cc1	0.21	i	·	24*
COc1cc(C(=S)N2CCN(c3cccc(Cl)c3)CC2)ccc1O	·	i	50*	24*
COc1ccccc1C(=O)N=Nc1c(O)[nH]c2ccc([N+](=O)[O-])cc12	-0.61	+	-2	4
Cc1nc(C)c(-c2nnc(-c3ccc(C(C)(C)C)cc3)o2)cc1C(=O)NN	·	i	0	5
CC(C)CC(=O)Nc1nc2ccc(S(=O)(=O)N3CCOCC3)cc2s1	-0.53	i	2	49*
Cn1c(=O)c(NCCO)c2c3c(cccc31)C(=O)c1ccccc1-2	·	i	·	1
CCOC(=O)COc1cccc2c(=O)n(CC(=O)NCCc3ccc(OC)c(OC)c3)ccc12	3.6*	i	-2	4
O=C(c1nn2c(C(F)(F)F)cc(-c3ccco3)nc2c1Br)N1CCCc2ccccc21	0.15	i	-1	63*
CCOC(=O)C1=C(N)n2c(s/c(=C\c3cccs3)c2=O)=C(C(=O)OCC)C1c1cccs1 (stereo not drawn)	-0.87	i	99*	45*
N=c1sccn1CC(=O)Nc1ccc(S(N)(=O)=O)cc1	-0.19	·	-2	·
CCc1ccccc1NC(=S)N1CCC(C(=O)c2ccc(F)cc2)CC1	·	i	·	1
CCOC(=O)C(=O)N(CC)C1CCS(=O)(=O)C1 (stereo not drawn)	0.14	·	-1	·
COc1ccccc1/C=C/C=N/NC(=O)c1ccc2nc[nH]c2c1	·	i	-2	2
CCOC(=O)C(C(=O)OCC)C1CCS(=O)(=O)C1 (stereo not drawn)	0.38	+	-3	2
CCOC(=O)COc1cccc2c(=O)n(CC(N)=O)ccc12	-0.37	·	1	·
CCOc1ccc2c(c1)C(C)=CC(C)(C)N2S(=O)(=O)c1ccc(C)cc1	-3.3	i	44	6
CCC1=Nc2cc(C(=O)NCc3ccco3)ccc2Sc2ccccc21	0.21	i	55*	24*
CCc1cc2cc3c(cc2nc1SCC(=O)Nc1cc(C)on1)OCO3	0.23	+	-4	7
O=C(N/N=C/c1c[nH]c2ccccc12)c1cc(-c2ccc3ccccc3c2)n[nH]1	0.13	i	80*	26*
Cc1ccc(-n2nnnc2SCn2nnc3ccccc3c2=O)cc1	·	i	5	2
COC1CCN(Cc2cn(Cc3ccccc3)nc2-c2cc3ccccc3o2)CC1	-0.19	+	0	3
SMILES	Ins promoter up	Autophagy HCS	bCat nuc transl	MT stabilizer
O=C(CN1CCN(Cc2ccccc2Cl)CC1)N/N=C/C=C/c1ccccc1[N+](=O)[O-]	-0.95	i	0	2
COc1ccc(O[C@H]2C=C[C@@H](c3ccccc3)O[C@@H]2CO/N=C(\C)CCN2CCCCc3nc(C)c(C)cc32)cc1	-0.63	+	0	2
O=c1[nH]cnc(O)c1C(c1ccc2c(c1)OCO2)c1c(O)nc[nH]c1=O	0.37	i	-5	4
CCOC(=O)N1CCN(c2c(F)cc3[nH]c(=S)[nH]c3c2Br)CC1	0.6	+	-1	47*
S=C(Nc1ccc(Cl)c(Cl)c1)NC1CCN(Cc2ccccc2)CC1	?	+	-1	2
CCn1cc(CNC(=O)/C=C/c2ccc([N+](=O)[O-])cc2)cn1	-0.17	i	-4	4
N=c1sccn1CC(=O)Nc1ccc(SC(F)F)cc1	0.3	+	-1	3
COc1cc(C(c2c(C)[nH][nH]c2=O)c2c(C)[nH][nH]c2=O)cc(OC)c1OC	-0.64	+	2	2
CCOC(=O)Cc1csc(NC(=O)c2ccc(Cl)nc2)n1	-0.25	i	1	37*
